Measurements as given in article PMC6129214 (Nature medicine, 2018).

Tests used:
[1] = system: platelet aggregation; experiment: Direct incubation of inhibitor with mouse PRP, platelet aggregometry; assay type: cell-based, mice; settings: 20 µM, with or without ADP
[2] = system: platelet aggregation; experiment: Mouse ex vivo platelet aggregometry in PRP; settings: ADP 1 μM, choline-supplemented mice
Summary of the method: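 Mice on a choline-supplemented (1% w/w) or control diet, with or without test compound in the diet (0.006% or 0.06% w/w, 2 weeks), are anaesthetized with ketamine 100 mg/kg and xylazine 10 mg/kg. Blood is drawn and PRP aggregation to 1 μM ADP is recorded as % of maximum amplitude per mouse. Plasma TMAO is also measured.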

[3] = system: carotid artery thrombus formation; experiment: FeCl3-induced carotid artery injury thrombosis model; assay type: in vivo, mice; settings: DMB 1.3% v/v; 0.06% IMC or 0.006% FMC in diet
[4] = system: plasma TMAO; experiment: Plasma TMAO levels; assay type: in vivo; settings: mice on a choline-supplemented diet, data not shown

SMILES	effect of direct incubation on platelet aggregometry responses, mouse PRP [1]	effect on choline diet-enhanced ADP-dependent platelet aggregation in PRP [2]	effect on choline diet-induced rise in TMAO and in vivo rate of clot formation [3]	effect on plasma TMAO levels in vivo [4]
CC(C)(C)CCO [DMB, 3,3-dimethyl-1-butanol]	no effects	significantly reduced	attenuated	–
Oc1ccc(/C=C/c2cc(O)cc(O)c2)cc1 [Resveratrol]	–	–	–	showed no effect
